According to ChEMBL document CHEMBL2385029, “Cytotoxic activities of substituted 3-(3,4,5-trimethoxybenzylidene)-1,3-dihydroindol-2-ones and studies on their mechanisms of action” (Eur J Med Chem, 2013):
Active and inactive are the calls of the source. No cut-off for these calls is given here.

Experiments:
[1] = Inhibition of bovine brain tubulin assembly after 20 mins
Bos taurus = species on record: Bos taurus; experiment: Displacement of [3H]colchicine from bovine brain tubulin at 5 uM after 10 mins
[2] = Cytotoxicity against human ovarian cancer cells after 48 hrs; type: functional; settings: Cancer cell lines
Summary of the method: (§1)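 NCI 60-cell panel, values averaged per subpanel. Compounds were dissolved in DMSO and first screened at a single 10⁻⁵ M dose. Active ones then went to five concentrations at ten-fold dilutions, top 10⁻⁴ M (10⁻³ M for some), with 48 h exposure.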

[3] = Cytotoxicity against human NSCLC cells after 48 hrs; type: functional
Summary of the method: as §1

[4] = Cytotoxicity against human renal cancer cells after 48 hrs; type: functional; settings: Cancer cell lines
B1647 = experiment: Cytotoxicity against human B1647 cells at 5 to 10 uM after 24 hrs by MTT assay; type: functional, cell-based
Summary of the method: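 B1647 human AML cells grown in IMDM with 5% human serum (37 °C, 5% CO2); 10⁶ cells per well in 1 mL exposed to 5 or 10 µM compound (DMSO) for 24 h. MTT 0.5 mg/mL added for 4 h at 37 °C, formazan dissolved overnight in 10% SDS/0.01 M HCl, A570 read. Four independent experiments.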

[5] = molecular target: T1, NADPH oxidase 4 (Homo sapiens) (UniProt Q9NPH5); experiment: Inhibition of NOX4 in human B1647 cells assessed as reduction of ROS production after 20 mins by DCFH-DA fluorescence assay; type: cell-based; settings: in the assay text read “after 30 mins” for “after 20 mins”
T1 sequence (whole entry): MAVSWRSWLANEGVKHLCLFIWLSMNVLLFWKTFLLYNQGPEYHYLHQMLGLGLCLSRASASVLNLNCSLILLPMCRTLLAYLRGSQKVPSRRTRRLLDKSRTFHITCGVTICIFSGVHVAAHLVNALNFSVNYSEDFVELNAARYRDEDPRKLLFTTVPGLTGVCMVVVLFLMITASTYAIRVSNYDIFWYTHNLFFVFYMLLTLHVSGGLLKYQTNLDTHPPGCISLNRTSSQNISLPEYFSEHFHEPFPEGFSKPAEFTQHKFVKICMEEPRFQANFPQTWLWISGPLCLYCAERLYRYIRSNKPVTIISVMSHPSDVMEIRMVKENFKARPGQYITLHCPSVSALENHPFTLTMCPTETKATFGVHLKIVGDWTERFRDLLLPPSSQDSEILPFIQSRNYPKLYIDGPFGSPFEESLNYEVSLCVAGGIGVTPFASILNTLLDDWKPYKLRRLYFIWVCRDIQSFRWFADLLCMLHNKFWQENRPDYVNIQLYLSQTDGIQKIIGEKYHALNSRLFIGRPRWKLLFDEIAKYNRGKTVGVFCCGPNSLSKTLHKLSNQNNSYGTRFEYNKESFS
Summary of the method: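 B1647 cells given compound (DMSO) at 5 or 10 µM for 30 min, then at 1 × 10⁶/mL washed twice in PBS and loaded with 5 µM DCFH-DA for 20 min at 37 °C. DCF fluorescence read in multiwell plate; four independent experiments.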

[6] = Cytotoxicity against human breast cancer cells after 48 hrs; type: functional; settings: Cancer cell lines
Summary of the method: as §1

[7] = Inhibition of nox4 expression in human B1647 cells at 10 uM after 24 hrs by Western blot analysis relative to control; type: functional
Summary of the method: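 B1647 cells treated 24 h at 10 µM. Lysates (40 µg protein per lane) run on 10% SDS-PAGE and transferred to nitrocellulose. Blots probed with anti-Nox4, with β-tubulin as loading control, and detected by chemiluminescence. Bands quantified by densitometry in arbitrary units relative to control; three independent experiments.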

[8] = Cytotoxicity against human prostate cancer cells after 48 hrs; type: functional; settings: Cancer cell lines
Summary of the method: as §1

[9] = Cytotoxicity against human CNS cancer cells after 48 hrs; type: functional; settings: Cancer cell lines
Summary of the method: as §1

[10] = molecular target: T1, NADPH oxidase 4 (Homo sapiens); experiment: Inhibition of NOX4 in human nox2 silenced B1647 cells assessed as reduction of ROS production at 50 nM after 20 mins by DCFH-DA fluorescence assay; type: cell-based; settings: 5 or 10 uM, in the assay text read “at 5 or 10 uM after 30 mins” for “at 50 nM after 20 mins”
Summary of the method: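 B1647 cells nucleofected with Nox2 siRNA or scrambled siRNA (final 50 nM), used after 24–48 h. Compound treatment for 30 min, then 5 µM DCFH-DA loading for 20 min at 37 °C and DCF fluorescence read. Scrambled cells served as control.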

[11] = Cytotoxicity against human melanoma cells after 48 hrs; type: functional; settings: Melanoma cell
[12] = Cytotoxicity against human leukemia cells after 48 hrs; type: functional; settings: Leukemia cell
[13] = Cytotoxicity against human colon cancer cells after 48 hrs; type: functional; settings: Cancer cell lines
Summary of the method: as §1

[14] = read-out: LC50 (the source's name)

| SMILES | IC50 [1] [µM] | inhibition (Bos taurus) [%] | GI50 [2] [µM] | TGI [2] [µM] | GI50 [3] [µM] | TGI [3] [µM] | GI50 [4] [µM] | TGI [4] [µM] | Activity (B1647) | inhibition [5] | GI50 [6] [µM] | TGI [6] [µM] | fold change (FC) [7] | GI50 [8] [µM] | GI50 [9] [µM] | TGI [9] [µM] | inhibition [10] | GI50 [11] [µM] | GI50 [12] [µM] | GI50 [13] [µM] | also measured |
| --- | --- | --- | --- | --- | --- | --- | --- | --- | --- | --- | --- | --- | --- | --- | --- | --- | --- | --- | --- | --- | --- |
| COc1cc(/N=C2\C(=O)N(Cc3ccccc3)c3ccccc32)cc(OC)c1OC | 3.3 | 31 | – | – | – | – | – | – | – | – | – | – | – | – | – | – | – | – | – | – | – |
| COc1cc(/C=C2/C(=O)Nc3cc(C)c(O)cc32)cc(OC)c1OC | > 20 | – | 7.1 | 37.1 | 5.7 | 31.6 | 7.1 | 25.1 | Active | Dose-dependent effect | 2.5 | 14.4 | 0.64 | 3.9 | 5.2 | 25.7 | Active | 3.6 | 1.8 | 4 | CC50 [2, 14]: 87.1 µM; CC50 [3, 14]: 79.4 µM; LC50 [4]: 66.1 µM; LC50 [6]: 74.1 µM; TGI [8]: 30.9 µM; CC50 [8, 14]: 91.2 µM; LC50 [9]: 85.1 µM; TGI [11]: 16.6 µM; CC50 [11, 14]: 53.7 µM; CC50 [12, 14]: 70.8 µM; LC50 [13]: 53.7 µM; TGI [13]: 18.2 µM |
| COc1cc(/C=C2\C(=O)Nc3ccc(Br)cc32)cc(OC)c1OC | > 20 | – | 17 | 69.2 | 9.5 | 77.6 | 14.1 | 75.9 | Active | Dose-dependent effect | 3.2 | 45.7 | 0.86 | 11 | 14.8 | 56.2 | Active | 10.2 | 2.1 | 6.2 | – |
| COc1ccc2c(c1)/C(=C\c1cc(OC)c(OC)c(OC)c1)C(=O)N2 | 6.1 | 35 | – | – | – | – | – | – | – | – | – | – | – | – | – | – | – | – | – | – | – |
